Measurements pooled from the literature.

O=c1nc(N2CCN(CC3CCCCC3)CC2)sc2c([N+](=O)[O-])cc(C(F)(F)F)cc12  concentration (CD-1 mouse, plasma; oral, 100 mg/kg, 8 h): 336 ng/mL
CCc1ccc(Cc2cc([C@@H]3O[C@H](CO)[C@@H](O)[C@H](O)[C@H]3O)cc3c2CCC3)cc1  half-life (male C57BL/6 mouse, plasma; oral, 0.3 mg/kg): 3.1 h
Cc1ccc(C(CC(=O)c2ccc(Oc3ccccc3)c(O)c2)C(N)=O)cc1 (stereo not shown)  chromatographic logP (HPLC): 4.06
CC(C)(Nc1nc(-c2ccccn2)nc2ccccc12)c1ccccn1  concentration (female BALB/c mouse, plasma; intravenous, 1 mg/kg, 4.98 min): 1460 ng/mL
CC(C)(O)c1ccccc1-c1ccc2[nH]c(/C=C/c3ccc(C(F)(F)F)cc3)nc2c1  MRT (male human, plasma; oral, 50 mg, single dose, fasted, healthy volunteers): 99.5 h
CCc1cc(C(=O)NC)c2nccc(N3CCc4c(cc(Cn5ccnc5)cc4-c4cn(C)nc4C(F)(F)F)C3=O)c2c1  half-life (male CD-1 mouse, plasma; intravenous, 3 mg/kg): 0.8 h
c1cnc2ccc(Nc3nc(NC4CC4)c4nc[nH]c4n3)cc2c1  MRT(0-t) (human, plasma; oral, 800 mg/m², patients): 9.6 h
O=C(O)C1CCN(c2ncc(-c3ccc4c(c3)OCCCO4)s2)CC1  concentration (male Swiss mouse, plasma; oral, 30 mg/kg, 12 h, single dose): 1640 ng/mL
COc1cc(/C=C/c2ccc(O)cc2)cc(OC)c1  chromatographic logP (HPLC): > 3.14
N#CN1C[C@H](n2nc(-c3ccc(Oc4ccc(Cl)cn4)cc3)c(C(N)=O)c2N)CCC12CC2  MRT (human, plasma; oral, 600 mg, fasted): 31.6 h
O=C1NN=C(N=Cc2ccc(O)c(O)c2)C1=NNn1c(-c2ccccc2)nc2ccccc2c1=O  logP: 3.38
CC(C)(C)c1ccc(O)c(CN(Cc2cc(C(C)(C)C)ccc2O)C2CCC(NC(N)=O)CC2)c1 (stereo not shown)  half-life (male C57BL/6 mouse, brain; intraperitoneal, 5 mg/kg, single dose): 7.1 h
Oc1cccc(/C=C/c2ccccc2)c1  chromatographic logP (HPLC): > 3.14
CC(C)CN(C[C@@H](O)[C@H](Cc1ccccc1)NC(=O)O[C@H]1CO[C@H]2OCC[C@H]21)S(=O)(=O)c1ccc(N)cc1  concentration (BALB/c mouse, plasma; intravenous, 25 mg/kg, 12 h): 31.4 ng/mL
c1ccc(-c2nc(N3CCC(c4ccccn4)C3)c3ccccc3n2)nc1 (stereo not shown)  concentration (female BALB/c mouse, plasma; oral, 50 mg/kg, 8 h): 19.6 ng/mL
O=S(=O)(c1ccc(-c2ccc3nccc(Nc4ccncn4)c3c2)cc1)N1CCOCC1  concentration (female BALB/c mouse, plasma; intraperitoneal, 10 mg/kg, 4.8 min): 2340 ng/mL
CC[C@H](C)[C@@H]1NC(=O)[C@@](C)(NC(=O)[C@H](CCCNC(=N)N)NC(=O)[C@H](CC(C)C)NC(=O)[C@@H](NC(=O)[C@H](CCC(N)=O)NC(=O)[C@H](CC(C)C)NC(C)=O)[C@@H](C)O)CCCC=CCCC[C@@](C)(C(=O)N[C@@H](CC(C)C)C(=O)N[C@@H](Cc2ccc3ccccc3c2)C(N)=O)NC(=O)[C@H](CCCNC(=N)N)NC(=O)[C@H](CCC(N)=O)NC1=O  half-life (male BALB/c mouse, plasma; intraperitoneal, 5 mg/kg): 3.09 h
CC1=NN(CNc2ccccc2)C(=O)C1=NNn1c(-c2ccccc2)nc2ccccc2c1=O  logP: 4.49
CC(C)Oc1cccc(-c2cnc(N3CCC(C(N)=O)CC3)s2)c1  concentration (male Swiss mouse, brain; oral, 30 mg/kg, 4 h, single dose): 83 nM
CS(=O)(=O)CCC#N  MRT (human, plasma; oral, 100 mg, single dose, fasted): 30.5 h
COc1cc(O)cc(/C=C/c2ccccc2)c1  chromatographic logP (HPLC): > 3.14
O=C1NN=C(N=Cc2ccc(O)cc2O)C1=NNn1c(-c2ccccc2)nc2ccccc2c1=O  logP: 3.38
